{"source": "ChEMBL document CHEMBL5058577", "about": "“EUbOPEN Chemogenomics Library 2 (Multiplex)” (2022)", "system": "U2OS", "assay": "Multiplex assay against U2OS", "type": "toxicity, cell-based", "settings": "human", "procedure,_shortened": "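Hoechst33342, BioTracker Green Microtubule Cytoskeleton Dye, MitoTracker Red and Annexin V Alexa Fluor 680 were added to live cells at seeding, and imaging on a CQ1 microscope at 37°C and 5% CO2 followed compound addition. Gating by CellPathfinder machine learning separated cells into Hoechst high-intensity objects or normal cells, then normal cells into healthy, pyknosed or fragmented nuclei, then pyknosed cells into mitotic or apoptotic. Per cents of healthy-nucleus cells are reported for the tubulin, mitochondrial-mass and membrane-permeability phenotypes.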", "key": {"[1]": {"settings": "12 h, 1 µM, compound concentration 1 uM, replicate 1"}, "[2]": {"settings": "12 h, 1 µM, compound concentration 1 uM, replicate 2"}, "[3]": {"settings": "12 h, 10 µM, compound concentration 10 uM, replicate 1"}, "[4]": {"settings": "12 h, 10 µM, compound concentration 10 uM, replicate 2"}, "[5]": {"settings": "24 h, 1 µM, compound concentration 1 uM, replicate 1"}, "[6]": {"settings": "24 h, 1 µM, compound concentration 1 uM, replicate 2"}, "[7]": {"settings": "24 h, 10 µM, compound concentration 10 uM, replicate 1"}, "[8]": {"settings": "24 h, 10 µM, compound concentration 10 uM, replicate 2"}, "[9]": {"settings": "48 h, 1 µM, compound concentration 1 uM, replicate 1"}, "[10]": {"settings": "48 h, 1 µM, compound concentration 1 uM, replicate 2"}, "[11]": {"settings": "48 h, 10 µM, compound concentration 10 uM, replicate 1"}, "[12]": {"settings": "48 h, 10 µM, compound concentration 10 uM, replicate 2"}}, "data": [{"molecule": "Cc1ccc(-c2ccc(F)cc2COc2ccc(CCC(=O)O)cc2)cc1", "values": [{"measurement": "Population Apoptotic (%)", "setting": "[1]", "result": 75, "unit": "%"}, {"measurement": "Population Fragmented Nuclei (%)", "setting": "[1]", "result": 22, "unit": "%"}, {"measurement": "Population Healthy Nuclei (%)", "setting": "[1]", "result": 71, "unit": "%"}, {"measurement": "Population Mitotic Cells (%)", "setting": "[1]", "result": 25, "unit": "%"}, {"measurement": "Population Normal (%)", "setting": "[1]", "result": 97, "unit": "%"}, {"measurement": "Population Pyknosed Nuclei (%)", "setting": "[1]", "result": 5, "unit": "%"}, {"measurement": "Total Cell Count", "setting": "[1]", "result": 277}, {"measurement": "Population Apoptotic (%)", "setting": "[2]", "result": 100, "unit": "%"}, {"measurement": "Population Fragmented Nuclei (%)", "setting": "[2]", "result": 17, "unit": "%"}, {"measurement": "Population Healthy Nuclei (%)", "setting": "[2]", "result": 74, "unit": "%"}, {"measurement": "Population Mitotic Cells (%)", "setting": "[2]", "result": 0, "unit": "%"}, {"measurement": "Population Pyknosed Nuclei (%)", "setting": "[2]", "result": 8, "unit": "%"}, {"measurement": "Total Cell Count", "setting": "[2]", "result": 135}, {"measurement": "Population Apoptotic (%)", "setting": "[3]", "result": 75, "unit": "%"}, {"measurement": "Population Fragmented Nuclei (%)", "setting": "[3]", "result": 31, "unit": "%"}, {"measurement": "Population Healthy Nuclei (%)", "setting": "[3]", "result": 61, "unit": "%"}, {"measurement": "Population Mitotic Cells (%)", "setting": "[3]", "result": 25, "unit": "%"}, {"measurement": "Population Normal (%)", "setting": "[3]", "result": 98, "unit": "%"}, {"measurement": "Population Pyknosed Nuclei (%)", "setting": "[3]", "result": 6, "unit": "%"}, {"measurement": "Total Cell Count", "setting": "[3]", "result": 238}, {"measurement": "Population Apoptotic (%)", "setting": "[4]", "result": 83, "unit": "%"}, {"measurement": "Population Fragmented Nuclei (%)", "setting": "[4]", "result": 14, "unit": "%"}, {"measurement": "Population Healthy Nuclei (%)", "setting": "[4]", "result": 75, "unit": "%"}, {"measurement": "Population Mitotic Cells (%)", "setting": "[4]", "result": 16, "unit": "%"}, {"measurement": "Population Normal (%)", "setting": "[4]", "result": 97, "unit": "%"}, {"measurement": "Population Pyknosed Nuclei (%)", "setting": "[4]", "result": 10, "unit": "%"}, {"measurement": "Total Cell Count", "setting": "[4]", "result": 123}, {"measurement": "Population Apoptotic (%)", "setting": "[5]", "result": 90, "unit": "%"}, {"measurement": "Population Fragmented Nuclei (%)", "setting": "[5]", "result": 21, "unit": "%"}, {"measurement": "Population Healthy Nuclei (%)", "setting": "[5]", "result": 69, "unit": "%"}, {"measurement": "Population Mitotic Cells (%)", "setting": "[5]", "result": 10, "unit": "%"}, {"measurement": "Population Normal (%)", "setting": "[5]", "result": 97, "unit": "%"}, {"measurement": "Population Pyknosed Nuclei (%)", "setting": "[5]", "result": 9, "unit": "%"}, {"measurement": "Total Cell Count", "setting": "[5]", "result": 340}, {"measurement": "Population Apoptotic (%)", "setting": "[6]", "result": 100, "unit": "%"}, {"measurement": "Population Fragmented Nuclei (%)", "setting": "[6]", "result": 20, "unit": "%"}, {"measurement": "Population Healthy Nuclei (%)", "setting": "[6]", "result": 70, "unit": "%"}, {"measurement": "Population Mitotic Cells (%)", "setting": "[6]", "result": 0, "unit": "%"}, {"measurement": "Population Normal (%)", "setting": "[6]", "result": 98, "unit": "%"}, {"measurement": "Population Pyknosed Nuclei (%)", "setting": "[6]", "result": 8, "unit": "%"}, {"measurement": "Total Cell Count", "setting": "[6]", "result": 175}, {"measurement": "Population Apoptotic (%)", "setting": "[7]", "result": 94, "unit": "%"}, {"measurement": "Population Fragmented Nuclei (%)", "setting": "[7]", "result": 26, "unit": "%"}, {"measurement": "Population Healthy Nuclei (%)", "setting": "[7]", "result": 67, "unit": "%"}, {"measurement": "Population Mitotic Cells (%)", "setting": "[7]", "result": 5, "unit": "%"}, {"measurement": "Population Normal (%)", "setting": "[7]", "result": 98, "unit": "%"}, {"measurement": "Population Pyknosed Nuclei (%)", "setting": "[7]", "result": 5, "unit": "%"}, {"measurement": "Total Cell Count", "setting": "[7]", "result": 295}, {"measurement": "Population Apoptotic (%)", "setting": "[8]", "result": 93, "unit": "%"}, {"measurement": "Population Fragmented Nuclei (%)", "setting": "[8]", "result": 22, "unit": "%"}, {"measurement": "Population Mitotic Cells (%)", "setting": "[8]", "result": 6, "unit": "%"}, {"measurement": "Population Normal (%)", "setting": "[8]", "result": 97, "unit": "%"}, {"measurement": "Population Pyknosed Nuclei (%)", "setting": "[8]", "result": 9, "unit": "%"}, {"measurement": "Total Cell Count", "setting": "[8]", "result": 160}, {"measurement": "Population Apoptotic (%)", "setting": "[9]", "result": 89, "unit": "%"}, {"measurement": "Population Fragmented Nuclei (%)", "setting": "[9]", "result": 17, "unit": "%"}, {"measurement": "Population Healthy Nuclei (%)", "setting": "[9]", "result": 74, "unit": "%"}, {"measurement": "Population Mitotic Cells (%)", "setting": "[9]", "result": 10, "unit": "%"}, {"measurement": "Population Normal (%)", "setting": "[9]", "result": 97, "unit": "%"}, {"measurement": "Population Pyknosed Nuclei (%)", "setting": "[9]", "result": 8, "unit": "%"}, {"measurement": "Total Cell Count", "setting": "[9]", "result": 487}, {"measurement": "Population Apoptotic (%)", "setting": "[10]", "result": 95, "unit": "%"}, {"measurement": "Population Fragmented Nuclei (%)", "setting": "[10]", "result": 15, "unit": "%"}, {"measurement": "Population Healthy Nuclei (%)", "setting": "[10]", "result": 75, "unit": "%"}, {"measurement": "Population Mitotic Cells (%)", "setting": "[10]", "result": 5, "unit": "%"}, {"measurement": "Total Cell Count", "setting": "[10]", "result": 242}, {"measurement": "Population Apoptotic (%)", "setting": "[11]", "result": 87, "unit": "%"}, {"measurement": "Population Fragmented Nuclei (%)", "setting": "[11]", "result": 21, "unit": "%"}, {"measurement": "Population Healthy Nuclei (%)", "setting": "[11]", "result": 70, "unit": "%"}, {"measurement": "Population Mitotic Cells (%)", "setting": "[11]", "result": 12, "unit": "%"}, {"measurement": "Population Normal (%)", "setting": "[11]", "result": 97, "unit": "%"}, {"measurement": "Population Pyknosed Nuclei (%)", "setting": "[11]", "result": 7, "unit": "%"}, {"measurement": "Total Cell Count", "setting": "[11]", "result": 421}, {"measurement": "Population Apoptotic (%)", "setting": "[12]", "result": 88, "unit": "%"}, {"measurement": "Population Fragmented Nuclei (%)", "setting": "[12]", "result": 16, "unit": "%"}, {"measurement": "Population Healthy Nuclei (%)", "setting": "[12]", "result": 72, "unit": "%"}, {"measurement": "Population Mitotic Cells (%)", "setting": "[12]", "result": 11, "unit": "%"}, {"measurement": "Population Normal (%)", "setting": "[12]", "result": 98, "unit": "%"}, {"measurement": "Total Cell Count", "setting": "[12]", "result": 236}]}]}
